Assay results from BindingDB's records for doi:10.1021/jm00089a014 (Genentech, 1992).
*1 amine or outer side, *2 acyl side, *3 side chain or, on linkers, in order; H or OH if unused. Where a SMILES comes first, the peptide text is derived from it. Bridges are numbered along the chain shown (N, C = ends). [ ]: non-standard residue; d: D form. Cys(O)(CH2CO) = O=C([C@H](C[S+]([O-])CC(=O)[*:3])N[*:1])[*:2]

Molecular target: Integrin alpha-IIb/beta-3 (Homo sapiens, UniProt P08514+P05106)
Assay: Inhibition of ADP-induced platelet aggregation in human platelet-rich plasma
Outline: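 Human blood drawn into 3.8% sodium citrate (9:1); PRP from 180g spin, 12 min, 22 °C; count adjusted to 3 × 10^8/mL with PPP. PRP preincubated with test sample 5 min at 37 °C in aggregometer, then ADP 17.2 µM final. Inhibition from transmittance change at 5 min versus no-sample maximum; 12-14 concentrations over ~200-fold range; IC50 by four-parameter fit; n ≥ 3.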

Integrin alpha-IIb/beta-3, sequence (P05106 27-788 limits assumed): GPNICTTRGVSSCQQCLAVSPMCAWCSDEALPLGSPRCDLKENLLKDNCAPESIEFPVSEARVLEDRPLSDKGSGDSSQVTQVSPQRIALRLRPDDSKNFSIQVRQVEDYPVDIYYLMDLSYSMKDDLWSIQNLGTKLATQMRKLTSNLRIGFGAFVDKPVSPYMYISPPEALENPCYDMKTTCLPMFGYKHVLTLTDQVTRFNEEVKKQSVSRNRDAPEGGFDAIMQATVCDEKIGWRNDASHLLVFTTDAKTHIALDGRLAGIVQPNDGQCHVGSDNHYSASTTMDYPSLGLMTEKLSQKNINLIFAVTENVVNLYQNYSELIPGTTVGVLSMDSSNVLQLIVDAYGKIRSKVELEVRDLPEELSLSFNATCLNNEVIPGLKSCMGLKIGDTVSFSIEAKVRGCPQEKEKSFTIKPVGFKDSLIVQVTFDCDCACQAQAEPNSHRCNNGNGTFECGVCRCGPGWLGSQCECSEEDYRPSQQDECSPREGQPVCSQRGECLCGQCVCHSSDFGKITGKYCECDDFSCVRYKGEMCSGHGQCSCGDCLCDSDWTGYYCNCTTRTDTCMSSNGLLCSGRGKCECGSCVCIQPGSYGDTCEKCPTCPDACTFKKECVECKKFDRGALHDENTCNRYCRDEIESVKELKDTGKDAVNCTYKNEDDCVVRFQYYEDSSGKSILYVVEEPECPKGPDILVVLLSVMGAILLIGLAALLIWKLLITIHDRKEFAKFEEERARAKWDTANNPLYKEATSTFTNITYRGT
Integrin alpha-IIb/beta-3, sequence (P08514 32-887 limits assumed): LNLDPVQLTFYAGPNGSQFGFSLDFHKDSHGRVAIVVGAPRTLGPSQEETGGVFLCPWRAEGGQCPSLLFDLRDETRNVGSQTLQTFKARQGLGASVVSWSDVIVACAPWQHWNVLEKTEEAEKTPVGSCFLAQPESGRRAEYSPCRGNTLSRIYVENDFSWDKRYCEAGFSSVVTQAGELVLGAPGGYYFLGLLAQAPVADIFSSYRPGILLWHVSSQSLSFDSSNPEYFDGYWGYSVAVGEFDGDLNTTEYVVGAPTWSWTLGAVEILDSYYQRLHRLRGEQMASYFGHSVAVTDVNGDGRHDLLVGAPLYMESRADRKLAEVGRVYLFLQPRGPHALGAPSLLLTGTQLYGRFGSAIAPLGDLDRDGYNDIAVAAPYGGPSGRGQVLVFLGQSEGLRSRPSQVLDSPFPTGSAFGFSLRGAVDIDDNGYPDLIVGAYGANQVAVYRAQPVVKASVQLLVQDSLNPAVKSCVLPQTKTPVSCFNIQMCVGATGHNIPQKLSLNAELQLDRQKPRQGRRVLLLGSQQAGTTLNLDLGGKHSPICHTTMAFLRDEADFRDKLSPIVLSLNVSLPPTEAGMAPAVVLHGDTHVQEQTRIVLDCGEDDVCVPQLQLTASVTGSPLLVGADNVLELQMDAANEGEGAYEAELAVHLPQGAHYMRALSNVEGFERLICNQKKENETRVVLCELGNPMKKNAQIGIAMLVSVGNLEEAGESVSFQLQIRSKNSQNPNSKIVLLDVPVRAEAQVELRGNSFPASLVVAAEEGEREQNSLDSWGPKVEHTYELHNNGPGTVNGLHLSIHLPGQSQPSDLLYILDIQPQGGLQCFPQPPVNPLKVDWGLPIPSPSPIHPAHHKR
Integrin alpha-IIb/beta-3, sequence (P08514 891-1039 limits assumed): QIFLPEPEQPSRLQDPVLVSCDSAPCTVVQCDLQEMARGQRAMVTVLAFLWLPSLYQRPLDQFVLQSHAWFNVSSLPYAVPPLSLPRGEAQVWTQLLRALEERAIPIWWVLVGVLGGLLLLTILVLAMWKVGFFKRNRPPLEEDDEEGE

| SMILES | IC50 [µM] |
| --- | --- |
| CCCC1SC[C@@H](C(=O)O)NC(=O)[C@H](CC(=O)O)NC(=O)CNC(=O)[C@H](CCCNC(=N)N)NC(=O)CNC1=O (stereo partly drawn) | 1.5 |
| N=C(N)NCCC[C@H](N)C(=O)NCC(=O)N[C@@H](CC(=O)O)C(=O)N[C@@H](Cc1ccc(O)cc1)C(=O)O (H-RGDY-OH) | 94 |
| N=C(N)NCCC[C@@H]1NC(=O)CNC(=O)C(c2ccc(-c3ccccc3)cc2)SC[C@@H](C(=O)O)NC(=O)[C@H](CC(=O)O)NC(=O)CNC1=O (stereo partly drawn) | 1.48 |
| CCC1SC[C@@H](C(=O)O)NC(=O)[C@H](CC(=O)O)NC(=O)CNC(=O)[C@H](CCCNC(=N)N)NC(=O)CNC1=O (stereo partly drawn) | 4.85 |
| N=C(N)NCCC[C@@H]1NC(=O)CNC(=O)CS(=O)(=O)C[C@@H](C(=O)O)NC(=O)[C@H](CC(=O)O)NC(=O)CNC1=O | 7.7 |
| N=C(N)NCCC[C@@H]1NC(=O)[C@H](CCC(N)=O)NC(=O)CSC[C@@H](C(=O)O)NC(=O)[C@H](CC(=O)O)NC(=O)CNC1=O | 0.68 |
| N=C(N)NCCC[C@H](NC(=O)CN)C(=O)NCC(=O)N[C@@H](CC(=O)O)C(=O)N[C@@H](CC(=O)O)C(=O)O (H-GRGDD-OH) | > 500 |
| N=C(N)NCCC[C@@H]1NC(=O)CNC(=O)[C@H](Cc2ccccc2)SC[C@@H](C(=O)O)NC(=O)[C@H](CC(=O)O)NC(=O)CNC1=O | 1.9 |
| N=C(N)NCCC[C@@H]1NC(=O)[C@H](CC(=O)O)NC(=O)C[S+]([O-])C[C@@H](C(=O)O)NC(=O)[C@H](CC(=O)O)NC(=O)CNC1=O (stereo partly drawn) (DRGD[Cys(O)(CH2CO)]-OH; lactam N-5) | 2.14 |
| N=C(N)NCCC[C@@H]1NC(=O)CNC(=O)[C@@H](Cc2ccccc2)SC[C@@H](C(=O)O)NC(=O)[C@H](CC(=O)O)NC(=O)CNC1=O | 7 |
| C[C@H]1NC(=O)CSC[C@@H](C(=O)O)NC(=O)[C@H](CC(=O)O)NC(=O)CNC(=O)[C@H](CCCNC(=N)N)NC1=O ({CH2CO}-[dA]RGDC-OH; thioether N-5) | 4 |
| N=C(N)NCCC[C@@H]1NC(=O)[C@H](CCC(=O)O)NC(=O)C[S+]([O-])C[C@@H](C(=O)O)NC(=O)[C@H](CC(=O)O)NC(=O)CNC1=O (stereo partly drawn) | 0.9 |
| N=C(N)NCCC[C@@H]1NC(=O)CSC[C@@H](C(=O)O)NC(=O)[C@H](CC(=O)O)NC(=O)CNC1=O ({CH2CO}-RGDC-OH; thioether N-4) | > 2 |
